# Source: PubChem (The Scripps Research Institute Molecular Screening Center)
# CHRM1 agonist = activates human CHRM1 receptor; P11229; AID 588814; CHO-K1 hM1, Fluo-8 calcium fluorescence, agonist mode; 0% DMSO, 100% acetylcholine EC100; hit rate 0.33% among 360,000; activation, % at 3 µM;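 active = activation above the run's mean compound activation plus 3 SD, cut at about 16% in these data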;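 note: peak over basal fluorescence ratio within a 140 s kinetic read after compound addition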
# TAAR1 agonist = agonists of human TAAR1. Q96RJ0. CHO RD-HGA16 TAAR1, Fluo-8 calcium fluorescence; vehicle wells 0%, saturating PEA agonist 100%. hit rate 0.99% among 360,000. activation, % at 3 µM;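 active = activation above the mean activation of all test compounds in the run plus 3 SD, cut at about 38% in these data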
#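 Assay system: CHO-derived RD-HGA16 cells with stable Gα16 and human TAAR1; timing: 17-24 h seeding, 75 min 37 °C dye, 30 min RT; read-out: % activation from peak over basal fluorescence ratio, DMSO-to-PEA scaled; measured by: kinetic Fluo-8 calcium fluorescence; benchmarks: low control DMSO, high control PEA (EC100); doses: 3 µM single concentration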
# M1 PAM = human CHRM1 positive allosteric modulation; activation, % at 3 µM; P11229; AID 588819; hit rate 0.088% among 360,000; CHO-K1 hM1, Fluo-8 calcium fluorescence, ACh EC20; 0% = ACh EC20, 100% = maximal ACh; in the data active = activation above about 19%, passing the limit was not always enough
# HTR2A ag = agonists of mouse serotonin 5-HT2A receptor (HTR2A). P35363. CHO-K1 mHTR2A beta-arrestin complementation, luminescence; percent of 30 µM serotonin response. activation, % at 7.6 µM. hit rate 0.66% among 360,000. AID 624169;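 active = activation above a run cutoff, the mean activation of all tested compounds plus 3 SD, cut at about 14% in these data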
# CHRM1 antagonist = human CHRM1 antagonism | P11229 | hit rate 1.3% among 360,000 | CHO-K1 hM1, Fluo-8 calcium fluorescence, ACh EC80 antagonist | inhibition, % at 3 µM;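 active = percent inhibition above its own plate's cutoff, namely the mean of that plate's compound wells plus 3 SD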;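 note: peak over basal fluorescence ratio during 140 s after agonist addition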
# TAAR1 antag = human TAAR1 antagonism; inhibition, % at 3 µM; CHO RD-HGA16 TAAR1, Fluo-8 calcium fluorescence, antagonist; AID 624466; hit rate 1.5% among 360,000; Q96RJ0;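 active = inhibition above a per-plate cutoff, the mean inhibition of test compounds on that plate plus 3 SD, cut at about 49% in these data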
#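 Assay system: RD-HGA16 CHO cells with stable hTAAR1 and Gα16 / Reagent: EC80 β-phenethylamine stimulus / Doses: 3 µM, single point / Timing: dye loading 75 min at 37 °C, then 30 min room temperature / Measured by: Fluo-8 intracellular calcium dye fluorescence, real-time kinetic reads / Controls: vehicle wells and EC80 agonist wells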
# MOR ag counter = OPRM1 agonism in mouse HTR2A counterscreen; hit rate 5.3% among 2,300; U2OS OPRM1 beta-arrestin PathHunter, luminescence; DMSO 0%, DAMGO 9.3 µM 100%; activation, % at 9.3 µM; AID 624380; shares compounds with HTR2A ag;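 active = mean activation above the mean of DMSO-only wells plus 3 SD, cut at about 0.5% in these data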
# Target sequence (P35372 whole entry, looked up): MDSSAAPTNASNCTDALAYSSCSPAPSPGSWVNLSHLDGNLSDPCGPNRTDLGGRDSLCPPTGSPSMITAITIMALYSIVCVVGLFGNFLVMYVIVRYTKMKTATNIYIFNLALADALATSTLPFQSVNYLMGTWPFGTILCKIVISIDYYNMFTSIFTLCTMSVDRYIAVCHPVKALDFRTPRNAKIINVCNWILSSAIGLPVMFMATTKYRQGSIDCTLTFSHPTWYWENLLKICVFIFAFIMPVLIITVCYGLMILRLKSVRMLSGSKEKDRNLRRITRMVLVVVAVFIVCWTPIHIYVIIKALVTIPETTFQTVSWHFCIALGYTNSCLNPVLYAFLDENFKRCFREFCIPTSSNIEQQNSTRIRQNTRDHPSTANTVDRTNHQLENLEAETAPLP
# HTR2A ag conf = mouse HTR2A agonism confirmed; CHO-K1 PathHunter beta-arrestin recruitment, luminescence; DMSO 0%, 30 µM serotonin 100%; shares compounds with HTR2A ag; hit rate 19% among 2,300; activation, % at 7.6 µM;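 active = mean activation across triplicates above the hit threshold derived in the original primary screen, cut at about 15% in these data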
# Hits are given with their value; – = inactive; · = not tested or not shown. Hits are enriched below; roughly 3.9% of the tested compounds scored in any of these assays.
SMILES,CHRM1 agonist,TAAR1 agonist,M1 PAM,HTR2A ag,CHRM1 antagonist,TAAR1 antag,MOR ag counter,HTR2A ag conf
Cc1nc(N2CCCC2)c2nnn(Cc3ccccc3Cl)c2n1,–,–,–,18,–,–,–,–
COc1ccccc1C(=O)COC(=O)c1cc(S(=O)(=O)N2CCCCC2)ccc1N1CCOCC1,–,–,–,17,–,–,–,–
COc1cc(CN2CCN(c3ncccn3)CC2)cc(OC)c1,–,–,–,20.7,–,–,–,121.1
CN(Cc1ccccc1)S(=O)(=O)c1ccc(OCC(=O)NCc2ccccn2)cc1,–,–,–,17.6,–,–,–,–
O=C(CSc1ccccc1)NCc1ccco1,–,–,–,15.3,–,–,–,–
COc1ccccc1NC(=O)CSc1ccc(-c2ccccn2)nn1,–,–,–,–,–,–,·,·
O=S(=O)(c1ccc(Cl)nc1)N1CCN(c2ncccn2)CC1,–,–,–,–,–,–,·,·
CN(C)CCCN(C(=O)c1ccc2c(c1)CCCC2)c1nc2ccc(F)cc2s1,–,–,–,–,–,–,·,·
CCOc1cc(NC(=S)NCCCN2CCOCC2)c(OCC)cc1NC(=O)C1CCCCC1,–,–,–,–,–,–,·,·
C=CCN(CC=C)CCOc1cccc2ccccc12,–,–,–,14,–,–,–,23
COCC(=O)Nc1cc([N+](=O)[O-])ccc1OC,–,–,–,43.9,–,–,–,–
Cc1cc(NC(=O)CN2C(=O)/C(=C/c3ccc(C(C)C)cc3)SC2=S)no1,–,–,–,–,–,–,·,·
COc1cccc(OC)c1C(=O)Nc1cccc(NC(=O)c2cccs2)c1,–,–,–,–,–,–,·,·
CCOC(=O)c1ccc(NC(=S)NCCc2ccc(F)cc2)cc1,–,–,–,–,–,–,·,·
Cc1cc(CSc2nc(C)cc(=O)[nH]2)c2ncccc2c1,–,–,–,16,–,–,–,–
CC(C)C(C(=O)NC1CCCC1)N1CCN(c2ncccc2C#N)CC1 (stereo unspecified),·,–,·,–,·,–,·,·
Cc1ccc2c(c1)c1c3n2CCCNC3CCC1 (stereo unspecified),–,–,–,–,–,–,·,·
O=C1CC(c2cccc(Cl)c2)C(n2cncn2)C(=O)C1C1NCCc2ccccc21 (stereo unspecified),–,–,–,16,–,–,–,–
COc1ccc(C)cc1NC(=O)C1CCCN(S(=O)(=O)c2cccc3cccnc23)C1 (stereo unspecified),–,·,–,–,–,·,·,·
CCOc1ccccc1NC(=O)c1cccc(NC2=NC3CS(=O)(=O)CC3S2)c1 (stereo unspecified),–,–,–,15,–,–,–,–
O=C(NC1CCCC1)c1cccc(S(=O)(=O)N2CCCCC2)c1,–,–,–,16.3,–,–,–,–
O=C(Nc1ccccc1)N1CCN(c2nc3ccccc3s2)CC1,–,–,–,27,–,–,–,–
CN1C(=O)/C(=C/c2ccccc2OCc2ccccc2)NC1=S,–,–,–,–,–,–,·,·
C=CCN(Cc1ccc(OC)c(OC)c1)C(=O)c1cc2cc(F)ccc2[nH]1,–,–,–,20,–,–,–,–
CCCS(=O)(=O)NC(=O)C1(C)CCN(C(=O)COc2ccc(Cl)cc2Cl)C1 (stereo unspecified),–,–,–,–,–,–,·,·
SMILES,CHRM1 agonist,TAAR1 agonist,M1 PAM,HTR2A ag,CHRM1 antagonist,TAAR1 antag,MOR ag counter,HTR2A ag conf
CC(C)(C)NC(=O)COc1ccc(CNCc2ccccn2)cc1,–,–,–,14.5,–,–,–,–
O=C(CCCc1ccccc1)N1CCN(C2CCCCC2)CC1,–,–,–,25.4,–,–,0.8,–
Nc1c(C(=O)Nc2ccc3c(c2)OCCO3)nnn1Cc1ccccc1Cl,–,–,–,18.5,–,–,–,–
Cc1ccc(-c2ccc(/C=C3\SC(N4CCOCC4)=NC3=O)o2)cc1,–,–,–,15,–,–,–,39
CCCNc1ncnc2nc[nH]c12,–,–,–,–,–,–,·,·
Cc1ccc(NS(=O)(=O)c2ccc(C(=O)N3CCC3)cc2)cc1,–,–,–,–,–,–,·,·
NC(=O)c1ccc(NC(=O)COC(=O)CNC(=O)c2sc3ccccc3c2Cl)cc1,–,–,–,–,–,–,·,·
Nc1ccn([C@@H]2O[C@H](C(=O)N3CCN(C(=O)C(F)(F)F)CC3)[C@@H](O)[C@H]2O)c(=O)n1,·,–,·,·,·,–,·,·
CCOc1cc(S(=O)(=O)NCc2ccncc2)c(C)cc1C,–,–,–,–,–,–,·,·
CC(NC(=O)c1cccc2c1Oc1ccccc1S2)C(=O)O (stereo unspecified),–,·,–,–,–,·,·,·
CCc1ccc(S(=O)(=O)Nc2ccncc2)cc1,–,–,–,15.4,–,–,–,–
COc1ccc(CN2C(=O)C(CC(=O)NC3CCCC3)CC(C(=O)N(C)C)=C2C)cc1 (stereo unspecified),–,–,–,30,–,–,–,–
OCC1(Cc2cccc(C(F)(F)F)c2)CCN(Cc2cc3ccccc3o2)CC1,–,–,–,24.3,–,–,–,64.0
COc1ccc(CN2CCN(c3ccccn3)CC2)c(OC)c1,–,–,–,40.2,–,–,–,82.4
CCN(CC)CCN1C(=O)C(O)=C(C(C)=O)C1c1ccccc1[N+](=O)[O-] (stereo unspecified),–,–,–,–,–,–,·,·
Cc1cccc(-n2ncc3c2CCCC3NC(=O)CCN2CCCO2)c1C (stereo unspecified),–,–,–,16,–,–,–,–
CCCn1c(=O)c2[nH]c(-c3ccc(OCC(=O)Nc4ccc(C#N)cc4)cc3)nc2n(CCC)c1=O,–,–,–,16,–,–,–,–
CCOc1ccccc1N1CCN(C(=O)NCc2ccc(C)cc2)CC1,–,–,–,–,–,–,·,·
